Data taken from ChEMBL document CHEMBL4041489, “Meroterpenoids and Chalcone-Lignoids from the Roots of Mimosa diplotricha” (J Nat Prod, 2016).
pIC50: −log10 of the molar value.

Experiments:
[1] = Inhibition of rat protein farnesyltransferase pretreated for 15 mins followed by dansyl-Gly-Cys-Val-Leu-Ser-OH substrate addition in presence of farnesyl pyrophosphate measured after 30 mins by fluorescence assay
HepG2 = experiment: Antiproliferative activity against human HepG2 cells measured after 72 hrs by SRB assay; format: functional; conditions: HepG2, 72 h
Outline: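 HepG2 cells from BCRC grown in RPMI 1640 with 10% FBS, nonessential amino acids, penicillin/streptomycin at 37 °C, 5% CO2. Cells were seeded in 10% FBS medium, and a T0 plate was TCA-fixed at 24 h. Compound or DMSO was added for 72 h, then cells were fixed with 10% TCA and stained with 0.4% SRB. Absorbance read at 515 nm; % growth vs T0 and control gave GI50.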

[2] = Inhibition of porcine brain protein farnesyltransferase using p21 ras protein as substrate in presence of [3H]FPP after 1 hr by liquid scintillation counting method; design: species or system Sus scrofa

SMILES	pIC50 [1]	GI50 (HepG2)	pIC50 [2]
COC1=CC(=O)[C@@]2(c3cc(=O)c4c(O)cc(O)cc4o3)[C@H](CC=C(C)[C@@H]2C[C@]2(C)[C@@H](C(=O)O)CC=C3[C@H]2CCCC3(C)C)C1=O	5.29	> 10 µM	–
COC1=CC(=O)[C@@]2(c3cc(=O)c4c(O)cc(O)cc4o3)[C@H](C[C@]3(C)[C@@H](C(=O)O)CC=C4[C@H]3CCCC4(C)C)C(C)=CC[C@H]2C1=O	5.07	> 10 µM	–
CSCC[C@H](NC(=O)c1ccc(NC(=O)[C@@H](N)CS)cc1)C(=O)O	7.00	–	7.12 to 7.30
COC1=CC(=O)[C@@]2(c3cc(=O)c4ccc(OC)cc4o3)[C@H](C[C@]3(C)[C@@H](C(=O)O)CC=C4[C@H]3CCCC4(C)C)C(C)=CC[C@H]2C1=O	5.12	> 10 µM	–
COC1=CC(=O)[C@@]2(c3cc(=O)c4ccc(O)cc4o3)[C@H](CC=C(C)[C@@H]2C[C@]2(C)[C@@H](C(=O)O)CC=C3[C@H]2CCCC3(C)C)C1=O	4.55	> 10 µM	–
COC1=CC(=O)[C@@]2(c3cc(=O)c4ccc(O)cc4o3)[C@H](C[C@]3(C)[C@@H](C(=O)O)CC=C4[C@H]3CCCC4(C)C)C(C)=CC[C@H]2C1=O	4.33	> 10 µM	–
COC1=CC(=O)[C@@]2(c3cc(=O)c4c(O)cc(OC)cc4o3)[C@H](C[C@]3(C)[C@@H](C(=O)O)CC=C4[C@H]3CCCC4(C)C)C(C)=CC[C@H]2C1=O	5.30	8.6 µM	–
